According to ChEMBL document CHEMBL3588853, “Synthesis, biological evaluation, and molecular docking studies of novel 1-benzene acyl-2-(1-methylindol-3-yl)-benzimidazole derivatives as potential tubulin polymerization inhibitors” (Eur J Med Chem, 2015):

Tests used:
Tubulin (Bos taurus) = Tubulin (Bos taurus) (UniProt Q6B856+Q862F3); conditions: at 5 µM
A549 = test: Growth inhibition of human A549 cells assessed as inhibition of cell proliferation after 24 hrs by MTT assay; format: functional; conditions: A549, 24 h
How it was run: (§1)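 Cells seeded at (1–5) × 10^3 per well and grown 12 h at 37 °C. Compounds added at increasing concentrations in medium with 10% FBS for 24 h. MTT dye then added, followed by 3–4 h at 37 °C. Medium discarded, formazan dissolved in DMSO and plate read. GI50 calculated relative to DMSO-treated control wells.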

MCF7 = test: Growth inhibition of human MCF7 cells assessed as inhibition of cell proliferation after 24 hrs by MTT assay; format: functional; conditions: MCF7, 24 h
How it was run: as §1

Tubulin = Tubulin (Bos taurus, UniProt Q6B856+Q862F3); test: Inhibition of bovine brain tubulin polymerization extent after 20 mins by turbidimetrically
HepG2 = test: Growth inhibition of human HepG2 cells assessed as inhibition of cell proliferation after 24 hrs by MTT assay; format: functional; conditions: HepG2, 24 h
How it was run: as §1

Sequence of Tubulin (Q6B856 whole entry): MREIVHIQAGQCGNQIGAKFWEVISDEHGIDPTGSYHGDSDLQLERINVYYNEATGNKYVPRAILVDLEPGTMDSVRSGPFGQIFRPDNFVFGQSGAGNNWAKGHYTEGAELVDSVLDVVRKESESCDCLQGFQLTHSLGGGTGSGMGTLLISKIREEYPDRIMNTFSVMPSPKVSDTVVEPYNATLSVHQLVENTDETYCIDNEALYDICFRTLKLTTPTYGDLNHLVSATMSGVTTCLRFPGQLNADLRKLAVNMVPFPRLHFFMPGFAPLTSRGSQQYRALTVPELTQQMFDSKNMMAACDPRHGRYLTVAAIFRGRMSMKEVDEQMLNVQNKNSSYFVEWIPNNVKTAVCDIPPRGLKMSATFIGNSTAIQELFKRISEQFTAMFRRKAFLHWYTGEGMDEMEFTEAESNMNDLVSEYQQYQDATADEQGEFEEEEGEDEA
Sequence of Tubulin (Q862F3 whole entry): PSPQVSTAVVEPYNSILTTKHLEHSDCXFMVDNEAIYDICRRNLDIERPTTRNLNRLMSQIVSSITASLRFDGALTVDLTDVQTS

| Structure (SMILES) | inhibition (Tubulin (Bos taurus)) | GI50 (A549) | GI50 (MCF7) | IC50 (Tubulin) | GI50 (HepG2) |
| --- | --- | --- | --- | --- | --- |
| COc1cccc(C(=O)n2c(-c3cn(C)c4ccccc34)nc3ccccc32)c1 | 81% | 10.2 µM | 15.7 µM | 4.4 µM | 13.6 µM |
| COc1ccc2c(c1)c(-c1nc3ccccc3n1C(=O)c1ccccc1Br)cn2C | 55% | 29.5 µM | 55.8 µM | 32.3 µM | 54.2 µM |
| Cn1cc(-c2nc3ccccc3n2C(=O)c2cccc(Br)c2)c2cc(Br)ccc21 | 51% | 38.5 µM | 68.2 µM | 39.7 µM | 67.3 µM |
| Cn1cc(-c2nc3ccccc3n2C(=O)c2ccccc2Br)c2ccccc21 | 50% | 43.2 µM | 70.1 µM | 42.9 µM | 68.2 µM |
| COc1cc(C(=O)n2c(-c3cn(C)c4ccc(Br)cc34)nc3ccccc32)cc(OC)c1OC | 91% | 3 µM | 9.7 µM | 2 µM | 8.2 µM |

The next lines start with the values.

| inhibition (Tubulin (Bos taurus)) | GI50 (A549) | GI50 (MCF7) | IC50 (Tubulin) | GI50 (HepG2) | Structure (SMILES) |
| --- | --- | --- | --- | --- | --- |
| 84% | 4.6 µM | 14.6 µM | 3.3 µM | 11.7 µM | COc1cccc(C(=O)n2c(-c3cn(C)c4ccc(OC)cc34)nc3ccccc32)c1 |
| 52% | 34.2 µM | 63.4 µM | 35.2 µM | 61.4 µM | Cn1cc(-c2nc3ccccc3n2C(=O)c2cccc(Br)c2)c2ccccc21 |
| 75% | 11.3 µM | 19.2 µM | 6.3 µM | 18.9 µM | COc1ccc(C(=O)n2c(-c3cn(C)c4ccc(Br)cc34)nc3ccccc32)cc1 |
| 80% | 10.4 µM | 16.3 µM | 4.6 µM | 15.2 µM | COc1ccc(C(=O)n2c(-c3cn(C)c4ccccc34)nc3ccccc32)cc1 |
| 68% | 12.8 µM | 36.2 µM | 17.3 µM | 34.6 µM | COc1ccccc1C(=O)n1c(-c2cn(C)c3ccc(Br)cc23)nc2ccccc21 |
| 85% | 3.4 µM | 11.3 µM | 2.4 µM | 9.7 µM | COc1ccc(C(=O)n2c(-c3cn(C)c4ccc(Br)cc34)nc3ccccc32)cc1OC |
| 87% | 3.1 µM | 10.2 µM | 2.1 µM | 8.4 µM | COc1ccc(C(=O)n2c(-c3cn(C)c4ccccc34)nc3ccccc32)cc1OC |
| 82% | 4.9 µM | 14.8 µM | 3.5 µM | 12.8 µM | COc1ccc(C(=O)n2c(-c3cn(C)c4ccc(OC)cc34)nc3ccccc32)cc1 |
